Experimental data as given in ChEMBL document CHEMBL1141109, “Synthesis of an estrogen receptor beta-selective radioligand: 5-[18F]fluoro-(2R,3S)-2,3-bis(4-hydroxyphenyl)pentanenitrile and comparison of in vivo distribution with 16alpha-[18F]fluoro-17beta-estradiol” (J Med Chem, 2005).
One block for each compound: values may come before it.

Experiments:
[1] = Biodistribution of [18F]FEDPN in beta estrogen receptor knock out mouse kidney after 2 h; (n=3); assay type: ADME, organism-based; details: in vivo
Summary of the method: (§1)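 αERKO and βERKO mice, staged by daily vaginal smears and kept on estrogen-free chow, were studied in a nonestrous stage. Each mouse received 11 μCi of tracer in 130 μL of 10% ethanol/saline. Mice were killed at 30 min, 1 h or 2 h (n = 3 each). Organs were removed, blotted, weighed and gamma-counted against an injectate standard. Uptake is given as %ID/g ± SD.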

[2] = Biodistribution of [18F]FEDPN in beta estrogen receptor knock out mouse spleen after 1 h; (n=3); assay type: ADME, organism-based; details: in vivo; summary of the method: as §1
[3] = Biodistribution of [18F]FEDPN in alpha estrogen receptor knock out mouse kidney after 1 h; (n=3); assay type: ADME, organism-based; details: in vivo
Summary of the method: (§2)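 ERKO female mice (αERKO or βERKO), rested 48 h after shipping, placed on estrogen-free chow, and staged by daily vaginal smears. Injected in a nonestrous stage with 11 µCi [18F]FEDPN in 130 µL of 10% ethanol/saline. Killed at 30 min, 1 h or 2 h. Organs counted and reported as %ID/g ± SD, three animals per point.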

[4] = Biodistribution of [18F]FEDPN in rat thymus after 30 min when given in tail vein; (n=5); assay type: ADME, organism-based; details: in vivo, iv, 0.5 h
Summary of the method: (§3)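 Immature female Sprague–Dawley rats (<25 days old) under isoflurane/O2 got 20 µCi tracer in 150 µL 20% ethanol/saline by tail vein. […] Rats were killed at 30 min, 1 h or 2 h. Organs were blotted, weighed and gamma-counted against an injectate standard. Data are %ID/g ± SD, five rats per point.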

[5] = Biodistribution of [18F]FEDPN in alpha estrogen receptor knock out mouse bone after 2 h; (n=3); assay type: ADME, organism-based, Bone element; details: in vivo; summary of the method: as §2
[6] = Biodistribution of [18F]-FEDPN in rat uterus after 1 hr block when given in tail vein; (n=5); assay type: ADME, organism-based; details: in vivo, iv
Summary of the method: (§4)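 Immature female Sprague–Dawley rats (<25 days old) anesthetized with isoflurane/O2. Given 20 µCi tracer by tail vein in 150 µL of 20% ethanol/saline. […] Killed at 30 min, 1 h or 2 h. Blood and organs blotted, weighed and gamma-counted against a standard dilution of the injectate. Reported as %ID/g ± SD, n=5.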

[7] = Biodistribution of [18F]FEDPN in beta estrogen receptor knock out mouse blood after 30 min; (n=3); assay type: ADME, organism-based; details: in vivo, 0.5 h; summary of the method: as §1
[8] = Biodistribution of [18F]-FEDPN in alpha estrogen receptor knock out mouse blood after 30 min; (n=3); assay type: ADME, organism-based; details: in vivo, 0.5 h; summary of the method: as §2
[9] = Biodistribution of [18F]FEDPN in rat lung after 2 h when given in tail vein; (n=5); assay type: ADME, organism-based; details: in vivo, iv; summary of the method: as §3
[10] = Biodistribution of [18F]FEDPN in rat fat after 1 h block when given in tail vein; (n=5); assay type: ADME, organism-based, Adipose tissue; details: in vivo, iv; summary of the method: as §3
[11] = Biodistribution of [18F]FEDPN in beta estrogen receptor knock out mouse heart after 1 h; (n=3); assay type: ADME, organism-based; details: in vivo; summary of the method: as §1
[12] = Biodistribution of [18F]FEDPN in alpha estrogen receptor knock out mouse heart after 2 h; (n=3); assay type: ADME, organism-based; details: in vivo; summary of the method: as §2
[13] = Biodistribution of [18F]FEDPN in alpha estrogen receptor knock out mouse heart after 1 h; (n=3); assay type: ADME, organism-based; details: in vivo; summary of the method: as §2
[14] = Biodistribution of [18F]-FEDPN in rat liver after 2 hr when given in tail vein; (n=5); assay type: ADME, organism-based; details: in vivo, iv; summary of the method: as §4
[15] = Biodistribution of [18F]FEDPN in alpha estrogen receptor knock out mouse liver after 1 h; (n=3); assay type: ADME, organism-based; details: in vivo; summary of the method: as §2
[16] = Biodistribution of [18F]FEDPN in alpha estrogen receptor knock out mouse fat after 30 min; (n=3); assay type: ADME, organism-based, Adipose tissue; details: in vivo, 0.5 h; summary of the method: as §2
[17] = Biodistribution of [18F]FEDPN in alpha estrogen receptor knock out mouse uterus after 2 h; (n=3); assay type: ADME, organism-based; details: in vivo; summary of the method: as §1
[18] = Biodistribution of [18F]FEDPN in rat lung after 1 h when given in tail vein; (n=5); assay type: ADME, organism-based; details: in vivo, iv; summary of the method: as §3
[19] = Biodistribution of [18F]FEDPN in beta estrogen receptor knock out mouse blood after 1 h; (n=3); assay type: ADME, organism-based; details: in vivo; summary of the method: as §1
[20] = Biodistribution of [18F]FES in beta estrogen receptor knock out mouse heart after 1 h; (n=3); assay type: ADME, organism-based; details: in vivo
[21] = Biodistribution of [18F]FES in beta estrogen receptor knock out mouse spleen after 30 min; (n=3); assay type: ADME, organism-based; details: in vivo, 0.5 h
[22] = Biodistribution of [18F]FES in alpha estrogen receptor knock out mouse muscle after 2 h; (n=3); assay type: ADME, organism-based, Muscle tissue; details: in vivo
Summary of the method: (§5)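 Female αERKO mice were rested 48 h after shipping and fed estrogen-free chow. They were staged by daily vaginal smears and studied in diestrus. Each received 13 µCi [18F]FES in 100 µL 10% ethanol/saline and was sacrificed at 30 min, 1 h or 2 h (n = 3 per time). Tissue uptake is given as %ID/g ± SD.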

[23] = Biodistribution of [18F]FES in beta estrogen receptor knock out mouse fat after 1 h; (n=3); assay type: ADME, organism-based, Adipose tissue; details: in vivo
[24] = Biodistribution of [18F]FES in alpha estrogen receptor knock out mouse thymus after 2 h; (n=3); assay type: ADME, organism-based; details: in vivo
[25] = Biodistribution of [18F]FES in beta estrogen receptor knock out mouse kidney after 30 min; (n=3); assay type: ADME, organism-based; details: in vivo, 0.5 h
[26] = Biodistribution of [18F]FES in beta estrogen receptor knock out mouse thymus after 2 h; (n=3); assay type: ADME, organism-based; details: in vivo
[27] = Biodistribution of [18F]FES in alpha estrogen receptor knock out mouse blood after 2 h; (n=3); assay type: ADME, organism-based; details: in vivo; summary of the method: as §5
[28] = Biodistribution of [18F]FES in beta estrogen receptor knock out mouse thymus after 30 min; (n=3); assay type: ADME, organism-based; details: in vivo, 0.5 h
[29] = Biodistribution of [18F]FES in beta estrogen receptor knock out mouse uterus after 1 h; (n=3); assay type: ADME, organism-based; details: in vivo
[30] = Biodistribution of [18F]FES in alpha estrogen receptor knock out mouse blood after 30 min; (n=3); assay type: ADME, organism-based; details: in vivo, 0.5 h; summary of the method: as §5
[31] = Biodistribution of [18F]FES in beta estrogen receptor knock out mouse thymus after 30 min(n=2); mice in nonestrus stage; assay type: ADME, organism-based; details: in vivo, 0.5 h
[32] = Biodistribution of [18F]FES in beta estrogen receptor knock out mouse kidney after 1 h; (n=3); assay type: ADME, organism-based; details: in vivo
[33] = Biodistribution of [18F]FES in beta estrogen receptor knock out mouse uterus after 2 h; (n=3); assay type: ADME, organism-based; details: in vivo
[34] = Biodistribution of [18F]FES in beta estrogen receptor knock out mouse blood after 30 min(n=2); mice in nonestrus stage; assay type: ADME, organism-based; details: in vivo, 0.5 h
[35] = Biodistribution of [18F]FES in beta estrogen receptor knock out mouse brain after 2 h; (n=3); assay type: ADME, organism-based; details: in vivo
[36] = Biodistribution of [18F]FES in beta estrogen receptor knock out mouse fat after 2 h; (n=3); assay type: ADME, organism-based, Adipose tissue; details: in vivo
[37] = Biodistribution of [18F]-FES in beta estrogen receptor knock out mouse brain after 30 min; (n=3); assay type: ADME, organism-based; details: in vivo, 0.5 h
Summary of the method: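 βERKO mice rested 48 h after shipping, fed estrogen-free chow and staged by vaginal smears. Repeated swabbing caused pseudopregnancy in some, so this group was studied in estrus. Mice given [18F]FES were sacrificed at 30 min (n = 3). Uptake is reported as %ID/g ± SD.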

[38] = Biodistribution of [18F]FES in beta estrogen receptor knock out mouse spleen after 1 h; (n=3); assay type: ADME, organism-based; details: in vivo

- Biodistribution [1]: 1.39 %ID/g
- Biodistribution [2]: 0.4 %ID/g
- Biodistribution [3]: 2.97 %ID/g
- Biodistribution [4]: 0.52 %ID/g
- Biodistribution [5]: 5.45 %ID/g
- Biodistribution [6]: 0.34 %ID/g
- Biodistribution [7]: 0.79 %ID/g
- Biodistribution [8]: 0.73 %ID/g
- Biodistribution [9]: 0.19 %ID/g
- Biodistribution [10]: 0.21 %ID/g
- Biodistribution [11]: 0.43 %ID/g
- Biodistribution [12]: 0.25 %ID/g
- Biodistribution [13]: 0.74 %ID/g
- Biodistribution [14]: 0.62 %ID/g
- Biodistribution [15]: 3.8 %ID/g
- Biodistribution [16]: 0.57 %ID/g
- Biodistribution [17]: 0.24 %ID/g
- Biodistribution [18]: 0.44 %ID/g
- Biodistribution [19]: 1.12 %ID/g
SMILES: N#C[C@H](c1ccc(O)cc1)[C@@H](CCF)c1ccc(O)cc1

- Biodistribution [20]: 0.46 %ID/g
- Biodistribution [21]: 1.4 %ID/g
- Biodistribution [22]: 0.11 %ID/g
- Biodistribution [23]: 1.07 %ID/g
- Biodistribution [24]: 0.1 %ID/g
- Biodistribution [25]: 3.83 %ID/g
- Biodistribution [26]: 0.38 %ID/g
- Biodistribution [27]: 0.12 %ID/g
- Biodistribution [28]: 1.38 %ID/g
- Biodistribution [29]: 9.81 %ID/g
- Biodistribution [30]: 0.65 %ID/g
- Biodistribution [31]: 1.65 %ID/g
- Biodistribution [32]: 2.14 %ID/g
- Biodistribution [33]: 9.23 %ID/g
- Biodistribution [34]: 0.73 %ID/g
- Biodistribution [35]: 0.14 %ID/g
- Biodistribution [36]: 0.41 %ID/g
- Biodistribution [37]: 0.71 %ID/g
- Biodistribution [38]: 0.91 %ID/g
SMILES: C[C@]12CC[C@@H]3c4ccc(O)cc4CC[C@H]3[C@@H]1C[C@@H](F)[C@@H]2O [FLUOROESTRADIOL]
